14-3-3 Bad PPI – inhibitors of 14-3-3 zeta/Bad binding, primary screen, biochemical, TR-FRET, bovine 14-3-3 zeta; AID 781, 2007; 0.71% of 220,000 active; inhibition, % at 21.7 µM; TR-FRET 14-3-3zeta/Dy647-pBad peptide displacement, 1 h;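 active = inhibition above about 70%, limit read from the data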;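 note: 0% = full 14-3-3 plus peptide FRET controls and 100% = background without 14-3-3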
Target sequence (P63103 whole entry, looked up): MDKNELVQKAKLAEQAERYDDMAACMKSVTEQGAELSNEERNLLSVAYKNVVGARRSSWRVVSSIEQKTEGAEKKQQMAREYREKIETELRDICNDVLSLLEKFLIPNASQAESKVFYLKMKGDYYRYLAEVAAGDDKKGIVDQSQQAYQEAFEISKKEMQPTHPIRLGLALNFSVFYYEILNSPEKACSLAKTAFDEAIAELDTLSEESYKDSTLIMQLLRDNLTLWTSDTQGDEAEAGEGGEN
Mcl1-Noxa inh – Mcl-1/Noxa binding inhibitors, primary screen, biochemical, TR-FRET, 1536-well. Induced myeloid leukemia cell differentiation protein Mcl-1 (Homo sapiens), Q07820. TR-FRET Mcl-1/Noxa peptide binding, 2 h. inhibition, % at 21.7 µM. 1.5% of 220,000 active. AID 1022, 2008;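 active = compounds that cut the protein-peptide binding signal by more than 50% relative to plate controls in a single-dose test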;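 note: His-tagged Mcl-1 with rhodamine Noxa BH3 peptide and terbium anti-His antibody; 0% = Mcl-1 plus Noxa peptide wells and 100% = peptide-only wells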
Target sequence (Q07820 whole entry, looked up): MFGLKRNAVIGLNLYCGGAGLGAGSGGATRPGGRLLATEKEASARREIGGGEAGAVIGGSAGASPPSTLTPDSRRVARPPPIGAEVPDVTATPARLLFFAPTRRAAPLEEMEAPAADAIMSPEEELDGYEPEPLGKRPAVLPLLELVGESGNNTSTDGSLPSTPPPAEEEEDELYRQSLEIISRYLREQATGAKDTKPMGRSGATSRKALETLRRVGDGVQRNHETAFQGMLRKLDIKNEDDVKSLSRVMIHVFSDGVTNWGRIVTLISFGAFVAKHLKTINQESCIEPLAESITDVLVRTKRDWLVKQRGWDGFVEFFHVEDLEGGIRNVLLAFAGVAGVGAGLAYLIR
Hck Nef HTS – inhibitors of Nef-activated human Hck kinase, primary screen, biochemical, Z-Lyte FRET, 384-well, Hck-YEEI; Tyrosine-protein kinase HCK (Homo sapiens), P08631; Recombinant Hck-YEEI plus Nef, Z-Lyte FRET kinase assay; inhibition, % at 20 µM; 0.68% of 220,000 active;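 active = Hck-Nef kinase inhibition above about 50%, limit read from the data; inactive = inhibition below that limit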;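 note: 0% = DMSO with Hck plus Nef and 100% = Hck alone without Nef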
Mcl1-Bid inh – Mcl-1/Bid binding inhibitors, primary screen, biochemical, TR-FRET, 1536-well. inhibition, % at 21.7 µM. TR-FRET Mcl-1/Bid-Dy647 peptide binding. 0.97% of 220,000 active;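 active = compounds that cut the binding signal by more than half at the single screening dose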;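 note: His-tagged Mcl-1 with europium anti-His antibody binding Bid BH3 peptide; 0% = Mcl-1 plus peptide wells and 100% = peptide-only wells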
Bim-Mcl-1 – inhibitors of Bim peptide binding to Mcl-1, primary screen, biochemical, bead-based flow cytometry, multiplex; inhibition, % at 10 µM; Bim peptide-Mcl-1 binding; AID 1009, 2008; Induced myeloid leukemia cell differentiation protein Mcl-1 (Homo sapiens), Q07820; 0.1% of 190,000 active; in the data active = inhibition above about 40%;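 note: 0% = no compound tracer wells and 100% = peptide blocker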
Biofilm kill mix – clotrimazole potentiators killing C. albicans biofilm, primary screen, 4-compound mixtures; C. albicans biofilm persisters + clotrimazole, fluorescence viability; primary screen in compound mixtures of four per well; inhibition, % at 7.6 µM; 0.02% of 120,000 active; AID 1242, 2008;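 active = inhibition above 30.3% in the primary screen of four-compound pools, then above 30% when the compound was retested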;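 note: compounds exposed to preformed 24 h biofilms for 48 h; 0% = untreated biofilm control and 100% = clotrimazole plus chlorhexidine kill blank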
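Test system: C. albicans CAF4-2 wild-type biofilms; buffer or medium: RPMI/MOPS medium, pH 7.0; schedule: 24 h biofilm formation, then 48 h compound exposure, 37 °C; detection: Alamar Blue fluorescence; measure: percent inhibition of biofilm viability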
* = called active by the depositor; · = no result given; [ ] = dose if it differs, or a comment. A selection: hits, their analogues and other compounds. The true share with any hit is near 3.2%.

SMILES	14-3-3 Bad PPI	Mcl1-Noxa inh	Hck Nef HTS	Mcl1-Bid inh	Bim-Mcl-1	Biofilm kill mix
CCOc1cc(/C=N/NC(N)=O)ccc1OCC(=O)Nc1ccc(C)c(C)c1	15	17	24	-3	3	24
COc1cccc(/C=N/n2c(SC)nnc2-c2ccccc2)c1O	-18	51*	-8	-98	0	·
COc1ccccc1OC1=NS(=O)(=O)c2ccccc21	85*	13	7	13	2	·
CCOC(=O)c1cnc(/N=C/N(C)C)s1	97*	-4	18	-7	4	-12
N#CCCn1cc(/C=C/C(=O)O)c(-c2ccc(F)cc2)n1	-13	-2	24	-14	2	4
C=CCOC(=O)/C(=C/c1cccc2ccccc12)NC(=O)c1ccccc1	4	11	1	-19	-6	1
O=[N+]([O-])c1cccc(N/N=C/c2cccc(O)c2O)c1	-22	67*	28	-35	4	5
c1ccc2c(c1)oc1c(Nc3ccc4c(c3)OCCO4)ncnc12	76*[fluorescence artefact?]	23	1	12	2	·
O=C(c1ccco1)N1CCN(S(=O)(=O)c2ccc([N+](=O)[O-])cc2)CC1	-9	9	15	5	3	13
COC(=O)[C@@]1(Cc2ccccc2)[C@H]2c3cc(C(=O)N4CCCC4)n(CCSCCO)c3C[C@H]2CN1C(=O)c1ccccc1	-6	101*	2	-13	-2	15
COc1cc(OC)c(OC)cc1/C=N/Nc1ncnc2c1[nH]c1ccccc12	6	44	53*	9	1	16
COc1cc(C=C(C(C)=O)C(C)=O)ccc1O	2	24	2	-35	-4	·
O=C(NC(NC(=S)Nc1ccccc1C(=O)O)C(Cl)(Cl)Cl)c1cccc([N+](=O)[O-])c1 (stereo not drawn)	73*	20	3	13	0	·
Cc1cnc(C(=O)Nc2ccc(C(=O)N3CCCCC3)cc2)cn1	-4	56*	0	0	-3	·
Cc1cccc(N2C(=O)C3C4CC(=O)C(c5ccccc54)C3C2=O)c1C (stereo not drawn)	0	11	7	-17	0	12
CCOC(=O)c1c(C)c(/C=N/Nc2ccccc2)n(C)c1C	-7	11	-5	-26	-3	12
CC(=O)NNC(=O)c1sc(=S)n2c1[nH]c(=O)c1sccc12	-6	68*	18	-20	-7	6
Cc1cc(OCC(=O)Nc2ccc(N3CCN(C(=O)c4ccco4)CC3)cc2)cc(C)c1Cl	-6	15	1	57*	0	·
COc1cc2nc(Cl)nc(N3CCCCC3)c2cc1OC	7	6	11	-2	-1	14
Cc1ccc2nc(-c3ccc(NC(=O)CN4C(=O)c5ccccc5C4=O)cc3)sc2c1	15	22	6	39	-5	4
CCOC(=O)C(Sc1nn(C)c(=S)s1)C(C)=O (stereo not drawn)	36	·	1	11	-3	·
CCOC(=O)C1=C(Cc2ccc(OC)cc2)C(=O)c2ccccc2C1=O	-16	37	-8	1	0	·
COc1cc(C(C)=O)ccc1OCC(O)CNCC1(N2CCCCC2)CCCCC1 (stereo not drawn)	29	25	0	5	-1	·
COc1cc(OC)cc(C(=O)N2CCN(Cc3ccccc3C(F)(F)F)CC2)c1	42	39	1	67*	-2	·
Oc1cccc(CCC2CCCCN2Cc2cn[nH]c2-c2ccc3c(c2)OCO3)c1 (stereo not drawn)	-4	20	18	-19	0	8
SMILES	14-3-3 Bad PPI	Mcl1-Noxa inh	Hck Nef HTS	Mcl1-Bid inh	Bim-Mcl-1	Biofilm kill mix
O=C(c1ccccc1)c1cccn1CC(=O)N1CCc2ccccc2C1	-1	4	-2	-6	-1	-2
CCS(=O)(=O)c1ccc(O)c(NC(=O)Nc2ccccc2OC)c1	-3	0	18	-45	·	20
Cc1ccc2[nH]c3c(NCc4ccco4)ncnc3c2c1	-6	55*	10	-11	4	·
Cc1ccc(Cl)c2c1=NC(=O)C=2c1[nH]c(=S)[nH]c1O	-16	53*	28	-100	1	10
CC1=C(C(=O)N2CCc3ccccc32)C2(CCC(C)CC2)OC1=O (stereo not drawn)	84*	12	0	-29	-6	·
CCCCn1c(O)c(N=NC(=O)c2ccco2)c2ccccc21	-6	8	4	0	0	18
COc1ccc(/C=C/C(=O)C2CC2)cc1Cn1nc(C)c([N+](=O)[O-])c1C	-12	12	5	-5	-2	12
Cc1cccc(Cn2c(C)nc3c(N)c(C)c(C)cc32)c1	-26	-12	24	91*	0	1
C/C(=N\Nc1ccc(C(=O)c2c(C)cc3ccccn23)cc1[N+](=O)[O-])c1ccc(O)cc1	7	-18	8	-23	·	0
O=C(O)CCCN1C(=O)/C(=C/c2ccc(-c3nc4ccccc4s3)o2)SC1=S	-1	102*	-4	53*	11	·
O=c1[nH]ncc(N2CCCCCC2)c1Cl	-8	-4	16	-27	-2	17
CCOC(=O)c1sc(NC(=O)c2ccncc2)c(C#N)c1C	9	54*	2	8	7	11
Cc1cc(C)c(C)c(S(=O)(=O)N2CCN(c3ccc(O)cc3)CC2)c1C	-6	49	13	-41	-2	5
CCN1CCN(C(=O)C(=O)c2c(C)[nH]c3ccccc23)CC1	-14	1	24	-22	-1	15
O=[N+]([O-])c1ccc2[nH]c3nc4ccccc4nc3c2c1	44	64*	22	36	·	16
CCOc1ccccc1NC(=O)CN(C)S(=O)(=O)c1cccc2nsnc12	-7	8	18	88*	3	·
Cn1c2c(c(=O)n(C)c1=O)C(NS(=O)(=O)c1ccccc1)(C(F)(F)F)C(=O)N2 (stereo not drawn)	6	51*	0	-95	0	·
C=CCn1c(O)c(N=NC(=S)Nc2cccc(C)c2)c2ccccc21	-3	-46	6	-33	0	19
CCCOc1c(Br)cc(C2C3=C(CCCC3=O)N(C)C3=C2C(=O)CCC3)cc1OC	-4	7	54*	-30	-8	13
FC(F)(F)c1cccc(N2CCN(Cc3ccoc3)CC2)c1	42	12	-2	54*	-1	·
c1ccc2oc(SCc3cn4ccsc4n3)nc2c1	25	27	-2	-19	-3	·
COc1cc(/C=C2\CC/C(=C\c3cc(OC)c(O)c(OC)c3)C2=O)cc(OC)c1O	-3	101*	30	-2	17	6
CCOc1ccc(OCC)c(NC(=O)CN2CCN(c3cc(C)ccc3C)CC2)c1	58	8	1	51*	-3	·
CN1CCN(c2nc(-c3cccnc3)nc3ccccc23)CC1	13	50	1	-11	0	·
C=CCOC(=O)C1=C(C)NC(=S)NC1/C=C/c1ccccc1 (stereo not drawn)	-4	3	-1	-12	1	·

Source: PubChem BioAssay (several laboratories)
